Measured values: paper PMC3361572 (Chemistry & biology, 2012)

Columns and labels:
MAGL [1] = biological target: T1, MAGL (Mus musculus, UniProt O35678); experiment: competitive ABPP, mouse brain membrane proteome; type: biochemical
T1 sequence (O35678 1-303): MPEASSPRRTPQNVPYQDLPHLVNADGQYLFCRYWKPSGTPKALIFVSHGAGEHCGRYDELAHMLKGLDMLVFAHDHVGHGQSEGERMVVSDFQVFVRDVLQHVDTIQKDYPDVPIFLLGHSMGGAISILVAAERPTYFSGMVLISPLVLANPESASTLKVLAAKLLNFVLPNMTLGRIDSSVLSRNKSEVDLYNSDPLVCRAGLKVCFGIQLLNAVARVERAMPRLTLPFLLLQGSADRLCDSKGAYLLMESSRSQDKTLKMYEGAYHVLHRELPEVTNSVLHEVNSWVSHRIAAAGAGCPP

MAGL [2] = biological target: T2, MAGL (Rattus norvegicus, UniProt Q8R431); experiment: competitive ABPP, rat brain membrane proteome; type: biochemical
T2 sequence (Q8R431 1-303): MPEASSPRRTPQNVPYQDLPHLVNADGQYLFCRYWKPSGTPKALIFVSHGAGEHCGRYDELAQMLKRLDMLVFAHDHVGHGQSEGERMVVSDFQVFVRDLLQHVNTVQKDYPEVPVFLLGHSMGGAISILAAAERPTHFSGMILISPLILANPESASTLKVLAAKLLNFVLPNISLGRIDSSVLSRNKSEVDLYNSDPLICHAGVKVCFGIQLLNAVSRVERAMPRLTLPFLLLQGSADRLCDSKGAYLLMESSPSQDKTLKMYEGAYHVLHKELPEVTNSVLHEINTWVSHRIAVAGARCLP
Method in brief: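 Brain (mouse or rat) or mouse lung proteomes were preincubated with the test compound, then treated with the serine hydrolase probe FP-Rh. Samples were separated by SDS-PAGE and read by in-gel fluorescence scanning. Inhibition was taken as reduced FP-Rh labelling of MAGL, ABHD6, FAAH or CES bands, and IC50 values were calculated from quantified gel bands. Three independent experiments.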

hFAAH = biological target: T3, hFAAH (Homo sapiens, UniProt O00519); experiment: competitive ABPP, proteomes of transiently transfected HEK293T cells; type: biochemical
T3 sequence (O00519 1-579): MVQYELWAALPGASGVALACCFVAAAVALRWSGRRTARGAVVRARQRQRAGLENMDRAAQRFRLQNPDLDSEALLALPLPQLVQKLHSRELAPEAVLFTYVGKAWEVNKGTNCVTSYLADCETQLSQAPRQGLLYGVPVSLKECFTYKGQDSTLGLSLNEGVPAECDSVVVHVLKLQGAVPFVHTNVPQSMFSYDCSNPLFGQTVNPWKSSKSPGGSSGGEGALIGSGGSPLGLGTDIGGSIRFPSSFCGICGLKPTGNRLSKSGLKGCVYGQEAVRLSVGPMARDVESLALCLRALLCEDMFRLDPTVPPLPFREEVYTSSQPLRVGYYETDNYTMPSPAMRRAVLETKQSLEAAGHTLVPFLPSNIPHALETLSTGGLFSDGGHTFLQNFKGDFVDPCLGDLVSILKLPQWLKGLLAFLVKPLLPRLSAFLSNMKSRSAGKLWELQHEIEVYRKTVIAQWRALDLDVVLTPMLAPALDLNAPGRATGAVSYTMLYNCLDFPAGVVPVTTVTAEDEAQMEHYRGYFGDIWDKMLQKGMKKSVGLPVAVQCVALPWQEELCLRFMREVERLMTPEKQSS

FAAH [3] = biological target: T4, FAAH (Mus musculus, UniProt O08914); experiment: AEA substrate assay in mouse brain proteomes; type: biochemical
T4 sequence (O08914 1-579): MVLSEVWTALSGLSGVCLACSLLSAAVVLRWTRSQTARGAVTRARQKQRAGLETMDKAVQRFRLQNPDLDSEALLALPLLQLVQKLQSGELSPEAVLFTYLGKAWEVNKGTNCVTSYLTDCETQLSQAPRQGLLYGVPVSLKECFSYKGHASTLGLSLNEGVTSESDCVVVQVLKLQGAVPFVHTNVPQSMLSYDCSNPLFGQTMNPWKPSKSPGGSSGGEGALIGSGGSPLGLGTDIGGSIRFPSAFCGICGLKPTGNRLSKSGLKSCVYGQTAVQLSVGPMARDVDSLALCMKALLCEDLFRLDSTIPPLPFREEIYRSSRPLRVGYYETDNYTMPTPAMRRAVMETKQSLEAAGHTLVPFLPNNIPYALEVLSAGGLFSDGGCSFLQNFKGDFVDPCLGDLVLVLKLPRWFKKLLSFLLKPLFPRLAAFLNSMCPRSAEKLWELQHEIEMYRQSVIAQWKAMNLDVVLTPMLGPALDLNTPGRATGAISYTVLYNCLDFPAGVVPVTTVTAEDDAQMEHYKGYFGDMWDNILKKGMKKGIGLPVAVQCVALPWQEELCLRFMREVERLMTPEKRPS
Method in brief: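 Mouse brain proteome was treated with test compound. FAAH activity was read as hydrolysis of AEA substrate. Data are means ± SEM of three independent experiments.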

FAAH [4] = biological target: T5, FAAH (Rattus norvegicus, UniProt P97612); experiment: competitive ABPP of brain from KML29-treated rats; type: in vivo; conditions: Wistar rats, 1–40 mg kg^−1 i.p., 4 h
T5 sequence (P97612 1-579): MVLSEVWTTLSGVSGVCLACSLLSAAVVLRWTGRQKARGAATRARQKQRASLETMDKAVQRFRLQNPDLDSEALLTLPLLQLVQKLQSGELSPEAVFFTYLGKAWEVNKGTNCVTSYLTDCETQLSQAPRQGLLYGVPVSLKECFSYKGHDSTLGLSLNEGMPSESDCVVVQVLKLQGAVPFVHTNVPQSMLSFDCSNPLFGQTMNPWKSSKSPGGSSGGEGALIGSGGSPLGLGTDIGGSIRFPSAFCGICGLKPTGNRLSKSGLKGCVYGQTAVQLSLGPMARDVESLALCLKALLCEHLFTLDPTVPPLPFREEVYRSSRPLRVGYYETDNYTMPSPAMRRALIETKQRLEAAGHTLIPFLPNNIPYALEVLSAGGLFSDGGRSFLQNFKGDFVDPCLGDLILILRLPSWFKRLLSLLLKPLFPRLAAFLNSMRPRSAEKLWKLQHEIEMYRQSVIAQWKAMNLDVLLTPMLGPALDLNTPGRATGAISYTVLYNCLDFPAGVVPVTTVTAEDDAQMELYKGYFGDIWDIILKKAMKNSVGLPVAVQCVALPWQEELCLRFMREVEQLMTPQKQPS
Method in brief: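 Wistar rats were injected i.p. with the test compound (1–40 mg kg−1) or vehicle. Vehicle was saline:emulphor:ethanol 18:1:1, with prolonged sonication and mild heating to dissolve. Rats were killed at 4 h. Brain, liver, lung and spleen proteomes were labelled with FP-Rh, separated by SDS-PAGE and scanned for in-gel fluorescence. Inhibition was scored as reduced probe labelling. n = 3 rats/group.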

O=C(OC(C(F)(F)F)C(F)(F)F)N1CCC(C(O)(c2ccc3c(c2)OCO3)c2ccc3c(c2)OCO3)CC1 [KML29]
selectivity for MAGL relative to ABHD6 (MAGL [1]; mouse brain proteome, competitive ABPP): greater than 100 fold | inhibitor concentrations with selective inhibition of MAGL (MAGL [1]; mouse brain serine hydrolase activities, full ABPP gel): ≤ 1 µM | selectivity for rat MAGL relative to rat ABHD6 (MAGL [2]; rat brain homogenates, competitive ABPP): > 20 fold | inhibitor concentrations with selective inhibition of MAGL (MAGL [2]; rat brain serine hydrolase activities, full ABPP gel): ≤ 1 µM | IC50 (MAGL [2]; read-out: IC50 (95% CI), rat MAGL, competitive ABPP, rat brain membrane proteome): 43 nM | cross-reactivity with hFAAH (competitive ABPP) (hFAAH; lysates of HEK293T cells transfected with hFAAH): no-detectable cross-reactivity with hFAAH | IC50 (hFAAH; read-out: IC50 (95% CI), human FAAH, competitive ABPP, transfected HEK293T cell proteome): > 50000 nM | effect on AEA hydrolysis (FAAH [3]): did not affect AEA hydrolysis at any concentration tested | cross-reactivity with brain FAAH (FAAH [4]): without any detectable cross-reactivity
